According to ChEMBL document CHEMBL5653605, “Reduced VEGF production, angiogenesis, and vascular regrowth contribute to the antitumor properties of dual mTORC1/mTORC2 inhibitors” (Cancer Res, 2011):
One block for each molecule: values may come before it. Activity calls are given as the source filed them.

Columns and labels:
[1] = tested on: Pancreatic islet cell carcinoma; test: Antitumor activity in pancreatic islet cell carcinoma in RIP-Tag2 mouse assessed as induction of apoptosis by measuring increase in activated caspase-3 level at 100 mg/kg, po qd administered via gavage for 4 days in presence of rapamycin by immunohistochemistry analysis; assay type: functional, organism-based; conditions: time 4.0 day
Procedure, shortened: (§1)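 Perfusion-fixed tumor sections (60–80 µm) stained for phospho-histone H3 (proliferation) or activated caspase-3 (apoptosis) and quantified from confocal images. 3–8 mice/group; ANOVA, Fisher PLSD.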

[2] = tested on: Pancreatic islet cell carcinoma; test: Antivascular activity against pancreatic islet cell carcinoma in RIP-Tag2 mouse assessed as appearance of empty basement membrane sleeves at 200 mg/kg, po qd administered via gavage and measured after 7 days by immunohistochemical staining based fluorescence microscopic analysis; assay type: functional, organism-based; conditions: time 7.0 day
Procedure, shortened: (§2)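 For 7 days, RIP-Tag2 mice, 9–10 weeks old, received 75 mg/kg gavage BID, 200 mg/kg gavage QD, or 20 mg/kg ip QD. Perfusion-fixed tumors cut at 60–80 µm and stained for CD31 and type IV collagen basement membrane. Vessel area density from fluorescence images with threshold 30–50; sprouts and empty basement membrane sleeves examined by confocal microscopy. 3–8 mice/group; ANOVA, Fisher PLSD.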

[3] = tested on: Pancreatic islet cell carcinoma; test: Additive antitumor activity in pancreatic islet cell carcinoma in RIP-Tag2 mouse assessed as induction of apoptosis by measuring increase in activated caspase-3 level at 100 mg/kg, po qd administered via gavage for 4 days in presence of OXA-01 by immunohistochemistry analysis relative to control; assay type: functional; conditions: time 4 day; procedure, shortened: as §1
[4] = tested on: Pancreatic islet cell carcinoma; test: (§3) Antivascular activity in pancreatic islet cell carcinoma in RIP-Tag2 mouse assessed as reduction in intratumoral hemorrhage by measuring reduction in TER-119 immunoreactivity at 200 mg/kg, po qd administered via gavage and measured after 7 days by confocal microscopic analysis relative to control; assay type: functional; set-up: scale not given: the % may be the effect or the level left; conditions: time 7 day
Procedure, shortened: (§4)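 Regrowth design in 10-week-old RIP-Tag2 mice: OSI-930 200 mg/kg gavage QD for 7 days, then 4 days of vehicle, 75 mg/kg gavage BID, or 20 mg/kg ip QD; controls received vehicle for 11 days. Perfusion-fixed sections stained for CD31 for vessel density or for the erythrocyte marker TER-119, quantified by confocal microscopy. 3–8 mice/group; ANOVA, Fisher PLSD.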

[5] = tested on: Pancreatic islet cell carcinoma; test: as §3, with “gavage for 7 days followed by cessation” for “gavage”, “4” for “7”; assay type: functional; set-up: scale not given: the % may be the effect or the level left; conditions: time 7 day; procedure, shortened: as §4
[6] = tested on: Pancreatic islet cell carcinoma; test: Antivascular activity against pancreatic islet cell carcinoma in RIP-Tag2 mouse assessed as reduction in CD31-positive tumor blood vessels at 200 mg/kg, po qd administered via gavage and measured after 7 days by immunohistochemical staining based fluorescence microscopic analysis relative to control; assay type: functional; set-up: scale not given: the % may be the effect or the level left; conditions: time 7 day; procedure, shortened: as §2
[7] = tested on: Pancreatic islet cell carcinoma; test: Antivascular activity against pancreatic islet cell carcinoma in RIP-Tag2 mouse assessed as reduction in vascular sprouts at 200 mg/kg, po qd administered via gavage and measured after 7 days by immunohistochemical staining based fluorescence microscopic analysis relative to control; assay type: functional; set-up: scale not given: the % may be the effect or the level left; conditions: time 7 day; procedure, shortened: as §2
[8] = target: Vascular endothelial growth factor receptor 2 (Homo sapiens, UniProt P35968)
[9] = tested on: Pancreatic islet cell carcinoma; test: Additive antitumor activity in pancreatic islet cell carcinoma in RIP-Tag2 mouse assessed as reduction in proliferation by measuring reduction in phospho-histone H3 level at 100 mg/kg, po qd administered via gavage for 4 days in presence of OXA-01 by immunohistochemistry analysis; assay type: functional, organism-based; conditions: time 4.0 day; procedure, shortened: as §1
[10] = tested on: Pancreatic islet cell carcinoma; test: Antitumor activity against pancreatic islet cell carcinoma in RIP-Tag2 mouse assessed as reduction in VEGF production by measuring reduction in fluorescence in entire tumor at 20 mg/kg, ip qd measured after 7 days by immunohistochemical staining based confocal microscopic analysis relative to control; assay type: functional; set-up: scale not given: the % may be the effect or the level left; conditions: time 7 day
Procedure, shortened: (§5)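 Treatment began in RIP-Tag2 mice at 9–10 weeks: 75 mg/kg gavage BID for 1, 4 or 7 days, or 20 mg/kg ip QD for 7 days; vehicle Labrifil or water. Tissue fixed by vascular perfusion and 60–80 µm sections stained for VEGF with CD31. VEGF fluorescence intensity measured over whole tumor, tumor cells, or tumor vessels. 3–8 mice/group; ANOVA, Fisher PLSD.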

[11] = target: RAC-alpha serine/threonine-protein kinase (Homo sapiens) (UniProt P31749); test: Inhibition of AKT phosphorylation at Ser 473 site in serum deprived/insulin stimulated human OVCAR-3 cells harboring PTEN and wild type PI3K at 0.001 to 10 uM preincubated for 2 hrs followed by insulin stimulation and measured immediately by Western blot analysis; assay type: cell-based; conditions: dose 0.001-10 µM
[12] = tested on: Pancreatic islet cell carcinoma; test: Antitumor activity against pancreatic islet cell carcinoma in RIP-Tag2 mouse assessed as reduction in VEGF-A expression at 20 mg/kg, ip qd measured after 7 days by immunoprecipitation based densitometric analysis; assay type: functional, organism-based; conditions: time 7.0 day
Procedure, shortened: (§6)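 VEGF in tumor lysates from treated RIP-Tag2 mice (9–10 weeks old at start; 75 mg/kg gavage BID or 20 mg/kg ip QD) measured with mouse angiogenesis antibody arrays, read as pixel density. 3–8 mice/group, SEM; ANOVA with Fisher PLSD.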

[13] = tested on: Pancreatic islet cell carcinoma; test: Antivascular activity against pancreatic islet cell carcinoma in RIP-Tag2 mouse assessed as appearance of empty basement membrane sleeves at 20 mg/kg, ip qd measured after 7 days by immunohistochemical staining based confocal microscopic analysis; assay type: functional, organism-based; conditions: time 7.0 day; procedure, shortened: as §2
Mus musculus [14] = test: In vivo inhibition of 4E-BP1 phosphorylation at Ser37/46 residues in nu/nu CD-1 mouse xenografted with human GEO cells at 20 mg/kg administered for 12 days and measured 2 to 24 hrs post last dose by Western blot analysis; assay type: functional, organism-based; conditions: time 290-312 hrs
Procedure, shortened: (§7)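 GEO s.c. xenografts in nu/nu CD-1 mice; 20 mg/kg for 12 days; tumors snap-frozen at 2, 8, 24 h, lysed in Triton X-100/HEPES pH 7.4 buffer with phosphatase inhibitors; phospho and total 4E-BP1 (37/46) or S6 (235/236) by Western blot; n=2.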

[15] = target: Eukaryotic translation initiation factor 4E-binding protein 1 (Homo sapiens) (UniProt Q13541); test: Inhibition of 4E-BP1 phosphorylation at Ser 37/46 residues in serum deprived/insulin stimulated human OVCAR-3 cells harboring PTEN and wild type PI3K at 0.001 to 10 uM preincubated for 2 hrs followed by insulin stimulation and measured immediately by Western blot analysis; assay type: cell-based; conditions: dose 0.001-10 µM
Mus musculus [16] = test: In vivo inhibition of AKT phosphorylation in RIP-Tag2 mouse with pancreatic islet cell carcinoma 20 mg/kg, ip qd measured after 7 days by immunohistochemistry; assay type: functional, organism-based; conditions: time 7.0 day
Procedure, shortened: (§8)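 RIP-Tag2 mice, 9–10 weeks old, given 20 mg/kg QD ip for 7 days; perfusion-fixed, 60–80 µm tumor sections immunostained for phospho-4E-BP1, phospho-Akt or phospho-S6K together with CD31; fluorescence/confocal imaging; 3–8 mice per group.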

[17] = tested on: Pancreatic islet cell carcinoma; test: Antivascular activity in pancreatic islet cell carcinoma in RIP-Tag2 mouse assessed as reduction in intratumoral hemorrhage by measuring reduction in TER-119 immunoreactivity at 20 mg/kg, ip qd pretreated with OSI-930 for 7 days at 200 mg/kg, po followed by compound administration and measured after 4 days by confocal microscopic analysis relative to control; assay type: functional; set-up: scale not given: the % may be the effect or the level left; conditions: time 4 day; procedure, shortened: as §4
OVCAR-3 [18] = test: (§9) Inhibition of S6K phosphorylation at 235/236 residues in serum deprived/insulin stimulated human OVCAR-3 cells harboring PTEN and wild type PI3K at 0.001 to 10 uM preincubated for 2 hrs followed by insulin stimulation and measured immediately by Western blot analysis; assay type: cell-based; conditions: dose 0.001-10 µM
Mus musculus [19] = test: In vivo inhibition of S6 phosphorylation at 235/236 residues in nu/nu CD-1 mouse xenografted with human GEO cells at 20 mg/kg administered for 12 days and measured 2 to 24 hrs post last dose by Western blot analysis; assay type: functional, organism-based; conditions: time 290-312 hrs; procedure, shortened: as §7
Mus musculus [20] = test: In vivo inhibition of S6K phosphorylation in RIP-Tag2 mouse with pancreatic islet cell carcinoma 20 mg/kg, ip qd measured after 7 days by immunohistochemistry analysis; assay type: functional, organism-based; conditions: time 7.0 day; procedure, shortened: as §8
OVCAR-3 [21] = test: as §9, with “S6K” for “S6K phosphorylation”, “PI3K assessed as inhibition of s6 substrate phosphorylation at […] residue” for “PI3K”; assay type: cell-based; conditions: dose 0.001-10 µM
[22] = tested on: Pancreatic islet cell carcinoma; test: Antivascular activity in pancreatic islet cell carcinoma in RIP-Tag2 mouse assessed as suppression of tumor regrowth by measuring reduction in vessel density at 20 mg/kg, ip qd pretreated with OSI-930 for 7 days at 200 mg/kg, po followed by compound administration and measured after 4 days (reference value: 18%); assay type: functional; set-up: scale not given: the % may be the effect or the level left; conditions: time 4 day; procedure, shortened: as §4
[23] = tested on: Pancreatic islet cell carcinoma; test: (§10) Antitumor activity against pancreatic islet cell carcinoma in RIP-Tag2 mouse assessed as reduction in VEGF production by measuring reduction in tumor vessels associated fluorescence intensity at 20 mg/kg, ip qd measured after 7 days by immunohistochemical staining based confocal microscopic analysis relative to control; assay type: functional; set-up: scale not given: the % may be the effect or the level left; conditions: time 7 day; procedure, shortened: as §5
[24] = tested on: Pancreatic islet cell carcinoma; test: Antivascular activity against pancreatic islet cell carcinoma in RIP-Tag2 mouse assessed as reduction in vascular sprouts at 20 mg/kg, ip qd measured after 7 days by immunohistochemical staining based fluorescence microscopic analysis relative to control; assay type: functional; set-up: scale not given: the % may be the effect or the level left; conditions: time 7 day; procedure, shortened: as §2
[25] = tested on: Pancreatic islet cell carcinoma; test: as §10, with “cell” for “vessels”; assay type: functional; set-up: scale not given: the % may be the effect or the level left; conditions: time 7 day; procedure, shortened: as §5
Mus musculus [26] = test: In vivo inhibition of 4E-BP1 phosphorylation in RIP-Tag2 mouse with pancreatic islet cell carcinoma 20 mg/kg, ip qd measured after 7 days by immunohistochemistry; assay type: functional, organism-based; conditions: time 7.0 day; procedure, shortened: as §8
[27] = tested on: Pancreatic islet cell carcinoma; test: Antitumor activity in pancreatic islet cell carcinoma in RIP-Tag2 mouse assessed as induction of apoptosis by measuring increase in activated caspase-3 level at 20 mg/kg, ip qd […] for 4 days in presence of OSI-930 by immunohistochemistry analysis; assay type: functional, organism-based; conditions: time 4.0 day; procedure, shortened: as §1
[28] = target: Proline-rich AKT1 substrate 1 (Homo sapiens) (UniProt Q96B36); test: Inhibition of PRAS40 phosphorylation at Ser 246 residue in serum deprived/insulin stimulated human OVCAR-3 cells harboring PTEN and wild type PI3K at 0.001 to 10 uM preincubated for 2 hrs followed by insulin stimulation and measured immediately by Western blot analysis; assay type: cell-based; conditions: dose 0.001-10 µM
[29] = tested on: Pancreatic islet cell carcinoma; test: Antivascular activity against pancreatic islet cell carcinoma in RIP-Tag2 mouse assessed as reduction in CD31-positive tumor blood vessels at 20 mg/kg, ip qd measured after 7 days by immunohistochemical staining based fluorescence microscopic analysis; assay type: functional, organism-based; conditions: time 7.0 day; procedure, shortened: as §2
[30] = tested on: Pancreatic islet cell carcinoma; test: Antitumor activity against pancreatic islet cell carcinoma in RIP-Tag2 mouse assessed as reduction in VEGF-B expression at 20 mg/kg, ip qd measured after 7 days by immunoprecipitation based densitometric analysis; assay type: functional, organism-based; conditions: time 7.0 day; procedure, shortened: as §6

Chain of Vascular endothelial growth factor receptor 2 (P35968 whole entry): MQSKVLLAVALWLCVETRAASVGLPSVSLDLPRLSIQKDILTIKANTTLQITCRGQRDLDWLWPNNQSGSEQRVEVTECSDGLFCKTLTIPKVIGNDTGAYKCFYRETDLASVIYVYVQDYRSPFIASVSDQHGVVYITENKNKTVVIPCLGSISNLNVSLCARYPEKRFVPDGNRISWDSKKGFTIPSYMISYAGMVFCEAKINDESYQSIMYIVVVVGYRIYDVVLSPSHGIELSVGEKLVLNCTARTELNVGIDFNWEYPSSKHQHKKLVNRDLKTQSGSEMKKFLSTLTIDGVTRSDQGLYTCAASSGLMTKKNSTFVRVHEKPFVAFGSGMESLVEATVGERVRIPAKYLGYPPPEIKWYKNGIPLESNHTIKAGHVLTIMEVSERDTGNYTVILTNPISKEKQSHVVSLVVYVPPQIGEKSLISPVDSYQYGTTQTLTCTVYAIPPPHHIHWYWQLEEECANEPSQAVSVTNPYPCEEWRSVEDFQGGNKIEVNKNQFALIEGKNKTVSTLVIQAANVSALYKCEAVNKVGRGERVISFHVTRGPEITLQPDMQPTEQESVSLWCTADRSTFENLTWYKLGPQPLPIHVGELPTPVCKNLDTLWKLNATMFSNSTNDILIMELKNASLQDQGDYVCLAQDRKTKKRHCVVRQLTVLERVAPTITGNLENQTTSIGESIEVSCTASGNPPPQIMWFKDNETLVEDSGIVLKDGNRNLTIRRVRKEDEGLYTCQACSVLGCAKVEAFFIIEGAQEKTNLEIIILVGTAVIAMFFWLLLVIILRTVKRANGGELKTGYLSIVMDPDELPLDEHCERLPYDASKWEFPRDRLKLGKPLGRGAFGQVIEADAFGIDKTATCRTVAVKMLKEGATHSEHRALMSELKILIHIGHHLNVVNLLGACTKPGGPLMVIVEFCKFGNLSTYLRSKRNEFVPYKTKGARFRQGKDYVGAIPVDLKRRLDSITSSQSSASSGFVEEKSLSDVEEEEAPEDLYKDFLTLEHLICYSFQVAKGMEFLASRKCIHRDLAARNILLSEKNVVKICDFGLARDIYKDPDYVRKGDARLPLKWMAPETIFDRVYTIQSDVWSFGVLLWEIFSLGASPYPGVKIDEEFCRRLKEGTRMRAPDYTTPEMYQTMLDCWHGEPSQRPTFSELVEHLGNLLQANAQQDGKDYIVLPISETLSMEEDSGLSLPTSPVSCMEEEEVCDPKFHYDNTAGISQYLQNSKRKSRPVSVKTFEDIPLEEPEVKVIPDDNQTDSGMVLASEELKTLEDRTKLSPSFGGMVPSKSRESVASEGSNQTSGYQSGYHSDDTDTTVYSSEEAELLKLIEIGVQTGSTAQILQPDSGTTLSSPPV
Chain of RAC-alpha serine/threonine-protein kinase (Homo sapiens) (P31749 whole entry): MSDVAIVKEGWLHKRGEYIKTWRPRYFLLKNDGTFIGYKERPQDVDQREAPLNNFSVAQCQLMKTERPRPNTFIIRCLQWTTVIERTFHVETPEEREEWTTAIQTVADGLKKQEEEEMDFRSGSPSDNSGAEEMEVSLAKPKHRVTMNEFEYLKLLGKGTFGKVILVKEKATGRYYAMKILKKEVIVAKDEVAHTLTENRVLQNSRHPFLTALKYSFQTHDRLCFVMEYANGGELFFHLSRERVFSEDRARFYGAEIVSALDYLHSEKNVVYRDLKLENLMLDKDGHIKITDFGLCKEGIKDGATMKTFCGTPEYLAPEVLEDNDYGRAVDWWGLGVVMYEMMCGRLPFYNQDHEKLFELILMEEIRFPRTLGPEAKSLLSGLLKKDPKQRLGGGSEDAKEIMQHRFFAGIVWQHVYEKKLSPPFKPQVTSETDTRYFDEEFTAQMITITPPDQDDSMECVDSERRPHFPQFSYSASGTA
Chain of Eukaryotic translation initiation factor 4E-binding protein 1 (Homo sapiens) (Q13541 whole entry): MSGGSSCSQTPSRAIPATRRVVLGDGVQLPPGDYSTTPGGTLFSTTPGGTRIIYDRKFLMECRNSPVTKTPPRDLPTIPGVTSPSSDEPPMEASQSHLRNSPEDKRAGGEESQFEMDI

- IC50 [8]: 9 nM
Structure (SMILES): O=C(Nc1ccc(OC(F)(F)F)cc1)c1sccc1NCc1ccnc2ccccc12 [OSI-930]
- Activity [1]: inactive
- Activity [2]: Active
- Activity [3]: 700%
- Activity [4]: 72%
- Activity [5]: 28%
- Activity [6]: 61%
- Activity [7]: 61%
- Activity [9]: Active

- inhibition [11]: inactive
- inhibition [15]: inactive
- inhibition [28]: inactive
Structure (SMILES): CO[C@H]1C[C@@H]2CC[C@@H](C)[C@@](O)(O2)C(=O)C(=O)N2CCCC[C@H]2C(=O)O[C@H]([C@H](C)C[C@@H]2CC[C@@H](O)[C@H](OC)C2)CC(=O)[C@H](C)/C=C(\C)[C@@H](O)[C@@H](OC)C(=O)[C@H](C)C[C@H](C)/C=C/C=C/C=C/1C [SIROLIMUS]
- Activity [10]: 21%
- Activity [12]: inactive
- Activity [13]: inactive
- inhibition (Mus musculus [14]): Active
- inhibition (Mus musculus [16]): inactive
- Activity [17]: 48%
- inhibition (OVCAR-3 [18]): Active
- inhibition (Mus musculus [19]): Active
- inhibition (Mus musculus [20]): Active
- inhibition (OVCAR-3 [21]): Active
- Activity [22]: 15%
- Activity [23]: 20%
- Activity [24]: 21%
- Activity [25]: 34%
- inhibition (Mus musculus [26]): inactive
- Activity [27]: inactive
- Activity [29]: inactive
- Activity [30]: inactive
